Data on 1 molecule can be found in ChEMBL document CHEMBL1137650, “An OXA-66/OXA-51-like carbapenemase and possibly an efflux pump are associated with resistance to imipenem in Acinetobacter baumannii” (2007).

Bounds are passed on as bounds.

What is called MIC is the least concentration at which growth counts as inhibited.

The first assay concerns Acinetobacter baumannii. Kind of assay: Antibacterial activity against imipenem-resistant Acinetobacter baumannii abh39 by broth dilution method. It counts as functional. The essentials:
(§1)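 Clinical isolates were collected at three Taiwan hospitals (1993–2003) and grown in tryptic soy broth at 37°C for 18 h. MIC by broth dilution following CLSI recommendations.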
Background: Dilution methods test growth across graded concentrations, often in twofold steps.
In turn, `CCN1CCN(C(=O)N[C@@H](C(=O)N[C@@H]2C(=O)N3[C@@H]2SC(C)(C)[C@@H]3C(=O)O)c2ccccc2)C(=O)C1=O` [PIPERACILLIN] showed an MIC of more than 256 µg/mL.

A further assay has as its system Acinetobacter baumannii. In words: Antibacterial activity against imipenem-resistant Acinetobacter baumannii abh14 by broth dilution method. Type of assay: functional. The essentials:
as §1
In the case of `CCN1CCN(C(=O)N[C@@H](C(=O)N[C@@H]2C(=O)N3[C@@H]2SC(C)(C)[C@@H]3C(=O)O)c2ccccc2)C(=O)C1=O` [PIPERACILLIN], the MIC is more than 256 µg/mL.

A further assay has as its system Acinetobacter baumannii. Kind of assay: Antibacterial activity against imipenem-susceptible Acinetobacter baumannii ab1254 by broth dilution method. It counts as functional. In short, it runs like this:
as §1
The molecule `CCN1CCN(C(=O)N[C@@H](C(=O)N[C@@H]2C(=O)N3[C@@H]2SC(C)(C)[C@@H]3C(=O)O)c2ccccc2)C(=O)C1=O` [PIPERACILLIN] registered an MIC of more than 256 µg/mL.

The subject of the next assay is Acinetobacter baumannii. In words: Antibacterial activity against imipenem-resistant Acinetobacter baumannii ab1265 by broth dilution method. Type of assay: functional. In short, it runs like this:
as §1
As to `CCN1CCN(C(=O)N[C@@H](C(=O)N[C@@H]2C(=O)N3[C@@H]2SC(C)(C)[C@@H]3C(=O)O)c2ccccc2)C(=O)C1=O` [PIPERACILLIN], the MIC is more than 256 µg/mL.

For a further assay, the system named is Acinetobacter baumannii. Kind of assay: Antibacterial activity against imipenem-susceptible Acinetobacter baumannii ab4 by broth dilution method. Type of assay: functional. In short, it runs like this:
as §1
As to `CCN1CCN(C(=O)N[C@@H](C(=O)N[C@@H]2C(=O)N3[C@@H]2SC(C)(C)[C@@H]3C(=O)O)c2ccccc2)C(=O)C1=O` [PIPERACILLIN], the MIC was more than 256 µg/mL.

The next assay deals with Acinetobacter baumannii. Kind of assay: Antibacterial activity against imipenem-intermediate Acinetobacter baumannii ab1297 by broth dilution method. It counts as functional. In short, it runs like this: (§2)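 Clinical A. baumannii isolates collected at three Taiwanese hospitals, routinely grown in tryptic soy broth at 37°C for 18 h. MICs (μg ml⁻¹) were determined by broth dilution following CLSI recommendations, or by Etest strips following the manufacturer's instructions.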
Take `CCN1CCN(C(=O)N[C@@H](C(=O)N[C@@H]2C(=O)N3[C@@H]2SC(C)(C)[C@@H]3C(=O)O)c2ccccc2)C(=O)C1=O` [PIPERACILLIN]: the MIC is more than 256 µg/mL.

A further assay deals with Acinetobacter baumannii. Kind of assay: Antibacterial activity against imipenem-resistant Acinetobacter baumannii abh37 by broth dilution method. Type of assay: functional. In short, it runs like this:
as §1
Consider `CCN1CCN(C(=O)N[C@@H](C(=O)N[C@@H]2C(=O)N3[C@@H]2SC(C)(C)[C@@H]3C(=O)O)c2ccccc2)C(=O)C1=O` [PIPERACILLIN], for which the MIC was more than 256 µg/mL.

For the next assay, the system named is Acinetobacter baumannii. In words: Antibacterial activity against imipenem-resistant Acinetobacter baumannii abh9 by broth dilution method. Type of assay: functional. In short, it runs like this: as §1
`CCN1CCN(C(=O)N[C@@H](C(=O)N[C@@H]2C(=O)N3[C@@H]2SC(C)(C)[C@@H]3C(=O)O)c2ccccc2)C(=O)C1=O` [PIPERACILLIN]: the MIC was more than 256 µg/mL.

A further assay relates to Acinetobacter baumannii. In words: Antibacterial activity against imipenem-susceptible Acinetobacter baumannii ab20 by broth dilution method. Type of assay: functional. In short, it runs like this: as §1
Molecule `CCN1CCN(C(=O)N[C@@H](C(=O)N[C@@H]2C(=O)N3[C@@H]2SC(C)(C)[C@@H]3C(=O)O)c2ccccc2)C(=O)C1=O` [PIPERACILLIN] registered an MIC of more than 256 µg/mL.

A further assay concerns Acinetobacter baumannii. In words: Antibacterial activity against imipenem-resistant Acinetobacter baumannii abh18 by broth dilution method. Type of assay: functional. The essentials: as §1
Take `CCN1CCN(C(=O)N[C@@H](C(=O)N[C@@H]2C(=O)N3[C@@H]2SC(C)(C)[C@@H]3C(=O)O)c2ccccc2)C(=O)C1=O` [PIPERACILLIN]: the MIC is more than 256 µg/mL.

The test system of the next assay is Acinetobacter baumannii. Kind of assay: Antibacterial activity against imipenem-resistant Acinetobacter baumannii abh20 by broth dilution method. It counts as functional. The essentials:
as §1
Turning to `CCN1CCN(C(=O)N[C@@H](C(=O)N[C@@H]2C(=O)N3[C@@H]2SC(C)(C)[C@@H]3C(=O)O)c2ccccc2)C(=O)C1=O` [PIPERACILLIN], the MIC is more than 256 µg/mL.

A further assay concerns Acinetobacter baumannii. Kind of assay: Antibacterial activity against imipenem-resistant Acinetobacter baumannii ab1266 by broth dilution method. It counts as functional. The essentials:
as §1
On to `CCN1CCN(C(=O)N[C@@H](C(=O)N[C@@H]2C(=O)N3[C@@H]2SC(C)(C)[C@@H]3C(=O)O)c2ccccc2)C(=O)C1=O` [PIPERACILLIN], for which the MIC was more than 256 µg/mL.

The next assay relates to Acinetobacter baumannii. In words: Antibacterial activity against imipenem-resistant Acinetobacter baumannii abh26 by broth dilution method. It counts as functional. The essentials:
as §1
Molecule `CCN1CCN(C(=O)N[C@@H](C(=O)N[C@@H]2C(=O)N3[C@@H]2SC(C)(C)[C@@H]3C(=O)O)c2ccccc2)C(=O)C1=O` [PIPERACILLIN] returned an MIC of more than 256 µg/mL.

The subject of the next assay is Acinetobacter baumannii. Kind of assay: Antibacterial activity against imipenem-resistant Acinetobacter baumannii abh11 by broth dilution method. Type of assay: functional. In short, it runs like this: as §1
Consider `CCN1CCN(C(=O)N[C@@H](C(=O)N[C@@H]2C(=O)N3[C@@H]2SC(C)(C)[C@@H]3C(=O)O)c2ccccc2)C(=O)C1=O` [PIPERACILLIN], for which the MIC was more than 256 µg/mL.

A further assay deals with Acinetobacter baumannii. Kind of assay: Antibacterial activity against imipenem-susceptible Acinetobacter baumannii ab1308 by broth dilution method. It counts as functional. The essentials: as §2
`CCN1CCN(C(=O)N[C@@H](C(=O)N[C@@H]2C(=O)N3[C@@H]2SC(C)(C)[C@@H]3C(=O)O)c2ccccc2)C(=O)C1=O` [PIPERACILLIN] showed an MIC of more than 256 µg/mL.

In the next assay the test system is Acinetobacter baumannii. Kind of assay: Antibacterial activity against imipenem-susceptible Acinetobacter baumannii ab3 by broth dilution method. It counts as functional. The essentials:
as §1
In turn, `CCN1CCN(C(=O)N[C@@H](C(=O)N[C@@H]2C(=O)N3[C@@H]2SC(C)(C)[C@@H]3C(=O)O)c2ccccc2)C(=O)C1=O` [PIPERACILLIN] showed an MIC of more than 256 µg/mL.

The subject of another assay is Acinetobacter baumannii. Kind of assay: Antibacterial activity against imipenem-susceptible Acinetobacter baumannii ab1316 by broth dilution method. Type of assay: functional. In short, it runs like this:
as §2
The molecule `CCN1CCN(C(=O)N[C@@H](C(=O)N[C@@H]2C(=O)N3[C@@H]2SC(C)(C)[C@@H]3C(=O)O)c2ccccc2)C(=O)C1=O` [PIPERACILLIN] came in with an MIC of more than 256 µg/mL.

The next assay concerns Acinetobacter baumannii. In words: Antibacterial activity against imipenem-resistant Acinetobacter baumannii abh29 by broth dilution method. Type of assay: functional. In short, it runs like this:
as §1
With `CCN1CCN(C(=O)N[C@@H](C(=O)N[C@@H]2C(=O)N3[C@@H]2SC(C)(C)[C@@H]3C(=O)O)c2ccccc2)C(=O)C1=O` [PIPERACILLIN], the MIC was more than 256 µg/mL.

The next assay concerns Acinetobacter baumannii. Kind of assay: Antibacterial activity against imipenem-resistant Acinetobacter baumannii abh13 by broth dilution method. Type of assay: functional. The essentials: as §1
On to `CCN1CCN(C(=O)N[C@@H](C(=O)N[C@@H]2C(=O)N3[C@@H]2SC(C)(C)[C@@H]3C(=O)O)c2ccccc2)C(=O)C1=O` [PIPERACILLIN], for which the MIC is more than 256 µg/mL.

For a further assay, the system named is Acinetobacter baumannii. Kind of assay: Antibacterial activity against imipenem-resistant Acinetobacter baumannii abh17 by broth dilution method. It counts as functional. In short, it runs like this:
as §1
As to `CCN1CCN(C(=O)N[C@@H](C(=O)N[C@@H]2C(=O)N3[C@@H]2SC(C)(C)[C@@H]3C(=O)O)c2ccccc2)C(=O)C1=O` [PIPERACILLIN], the MIC is more than 256 µg/mL.

A further assay concerns Acinetobacter baumannii. In words: Antibacterial activity against imipenem-susceptible Acinetobacter baumannii ab12 by broth dilution method. Type of assay: functional. In short, it runs like this:
as §1
In turn, `CCN1CCN(C(=O)N[C@@H](C(=O)N[C@@H]2C(=O)N3[C@@H]2SC(C)(C)[C@@H]3C(=O)O)c2ccccc2)C(=O)C1=O` [PIPERACILLIN] displayed an MIC of more than 256 µg/mL.

The test system of the next assay is Acinetobacter baumannii. In words: Antibacterial activity against imipenem-resistant Acinetobacter baumannii abh36 by broth dilution method. It counts as functional. The essentials: as §1
Consider `CCN1CCN(C(=O)N[C@@H](C(=O)N[C@@H]2C(=O)N3[C@@H]2SC(C)(C)[C@@H]3C(=O)O)c2ccccc2)C(=O)C1=O` [PIPERACILLIN], for which the MIC is more than 256 µg/mL.

Another assay deals with Acinetobacter baumannii. Kind of assay: Antibacterial activity against imipenem-susceptible Acinetobacter baumannii ab8 by broth dilution method. Type of assay: functional. The essentials:
as §1
In turn, `CCN1CCN(C(=O)N[C@@H](C(=O)N[C@@H]2C(=O)N3[C@@H]2SC(C)(C)[C@@H]3C(=O)O)c2ccccc2)C(=O)C1=O` [PIPERACILLIN] yielded an MIC of more than 256 µg/mL.
